These results are taken from ChEMBL document CHEMBL1125330, “N-substituted pyrazino[2,3-c][1,2,6]thiadiazine 2,2-dioxides. A new class of diuretics” (J Med Chem, 1992).

For data set [1], the system named is Rattus norvegicus. Nature of the data set: Volume of urine 2 hr after the compound was administered 10 mg/kg po in rat. More on the design: dose 10 mg/kg, route oral. In kind it is ADME, organism-based. Particulars: in vivo. Put shortly: (§1)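 Onset/duration protocol: male Sprague-Dawley rats (HC/CFY, 175-200 g), food and water withdrawn for 18 h before and during the test. Single gavage dose in 1% carboxymethyl cellulose/0.1% Tween 80 (0.5 mL/100 g bw), then distilled water load (2.5 mL/100 g bw po). Two rats per metabolic cage, six pairs per group. Urine collected at 0-1, 1-2, 2-3, 3-4 and 4-6 h; Na+ by flame photometry. Vehicle controls; nonpaired Student t-test.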

Data set [2] relates to Rattus norvegicus. In words: Mean sodium excretion in rats when compound administered at 5 mg/kg po and vehicle dosed at 16.79 umol/kg. More on the design: dose 5 mg/kg, route oral. The following applies: in vivo. The format is ADME, organism-based. The essentials:
(§2)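 Male Sprague-Dawley rats (HC/CFY, 175-200 g) fasted and water-deprived 18 h before and during the test. Dosed by gavage at 2.5-160 mg/kg in 1% carboxymethyl cellulose/0.1% Tween 80, 0.5 mL/100 g bw. Immediately hydrated with water (2.5 mL/100 g bw, po). Urine collected 6 h in metabolic cages; Na+ and K+ by flame photometry; mean mequiv/6 h/kg bw; nonpaired Student t-test.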

Data set [3] has as its system Rattus norvegicus. In words: Mean potassium excretion in rats when compound administered at 20 mg/kg po and vehicle dosed at 67.18 umol/kg. In kind it is ADME, organism-based. More on the design: dose 20 mg/kg, route oral. The following applies: in vivo. The essentials:
(§3)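 Male Sprague-Dawley rats (HC/CFY, 175-200 g), no food or water for 18 h before and during the test. Single gavage dose (2.5-160 mg/kg; vehicle 1% carboxymethyl cellulose/0.1% Tween 80, 0.5 mL/100 g bw), then distilled water 2.5 mL/100 g bw po. Individual metabolic cages, 6 h urine. K+ by flame photometry, Cl- colorimetric, as mequiv/6 h/kg bw; unpaired Student t-test vs control.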

The subject of data set [4] is Rattus norvegicus. Nature of the data set: Mean sodium excretion in rats when compound administered at 20 mg/kg po and vehicle dosed at 67.18 umol/kg. More on the design: dose 20 mg/kg, route oral. The format is ADME, organism-based. Particulars: in vivo. Put shortly:
as §2

Data set [5] has as its system Rattus norvegicus. In words: Volume of urine 3h after the compound was administered 10 mg/kg po in rat. In kind it is ADME, organism-based. More on the design: dose 10 mg/kg, route oral. The following applies: in vivo. The essentials:
as §1

For data set [6], the system named is Rattus norvegicus. In words: Urinary sodium 1 hr after the compound was administered 10 mg/kg po in rat. The format is ADME, organism-based, Urine. Also noted: dose 10 mg/kg, route oral. Particulars: in vivo. Put shortly:
(§4)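 Onset and duration study in fasted, water-loaded male Sprague-Dawley rats housed two per metabolic cage, six pairs per group. Single oral dose given, then water 2.5 mL/100 g po. Urine volume and sodium (flame photometry) measured over 0-1, 1-2, 2-3, 3-4 and 4-6 h intervals. Mean values compared with vehicle by Student t-test.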

The subject of data set [7] is Rattus norvegicus. In words: Mean urinary output in rats when compound administered at 10 mg/kg po and vehicle dosed at 33.59 umol/kg. In kind it is ADME, organism-based, Urine. Also noted: dose 10 mg/kg, route oral. Particulars: in vivo. Put shortly: (§5)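 Water-loaded male Sprague-Dawley rats (HC/CFY, 175-200 g) fasted and without water for 18 h. Oral gavage of 2.5-160 mg/kg in 1% CMC with 0.1% Tween 80, then distilled water 2.5 mL/100 g po. Urine collected 6 h in metabolic cages, mean output in mL/6 h/kg bw. Unpaired Student t-test against vehicle; dose-response by linear regression.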

Data set [8] has as its system Rattus norvegicus. Nature of the data set: Mean Chlorine excretion in rats when compound administered at 2.5 mg/kg po and vehicle dosed at 8.4 umol/kg. The format is ADME, organism-based. More on the design: dose 2.5 mg/kg, route oral. Particulars: in vivo. The essentials: as §3
Data set [9] relates to Rattus norvegicus. Nature of the data set: Mean Chlorine excretion in rats when compound administered at 0 mg/kg po and vehicle dosed at 0 umol/kg. The format is ADME, organism-based. More on the design: dose 0 mg/kg, route oral. The following applies: in vivo.
The test system of data set [10] is Rattus norvegicus. Nature of the data set: Mean urinary output in rats when compound administered at 2.5 mg/kg po and vehicle dosed at 8.4 umol/kg. In kind it is ADME, organism-based, Urine. Also noted: dose 2.5 mg/kg, route oral. The following applies: in vivo. Put shortly: as §5
Data set [11] is filed under the species Rattus norvegicus. In words: Dose required to produce increase in 50 % in urine production vs control groups. The format is functional. The following applies: Rattus norvegicus, Urine. The essentials: (§6)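 Male Sprague-Dawley rats (HC/CFY, 175-200 g), fasted and water-deprived 18 h before and during the test. Compound dosed by gavage in 1% carboxymethyl cellulose/0.1% Tween 80, then water load 2.5 mL/100 g bw po. Urine collected 6 h in metabolic cages; Na+ by flame photometry. Effective doses vs vehicle controls derived by linear regression of dose-response data.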

For data set [12], the system named is Rattus norvegicus. Nature of the data set: Mean Chlorine excretion in rats when compound administered at 80 mg/kg po and vehicle dosed at 268.71 umol/kg. In kind it is ADME, organism-based. Also noted: dose 80 mg/kg, route oral. The following applies: in vivo. The essentials:
as §3

The test system of data set [13] is Rattus norvegicus. In words: Mean potassium excretion in rats when compound administered at 80 mg/kg po and vehicle dosed at 268.71 umol/kg. The format is ADME, organism-based. More on the design: dose 80 mg/kg, route oral. Particulars: in vivo. The essentials:
as §2

The subject of data set [14] is Rattus norvegicus. In words: Mean potassium excretion in rats when compound administered at 40 mg/kg po and vehicle dosed at 134.35 umol/kg. In kind it is ADME, organism-based. Also noted: dose 40 mg/kg, route oral. Particulars: in vivo. The essentials:
as §3

The subject of data set [15] is Rattus norvegicus. In words: Dose required to produce an excretion of 2 mequiv of Na+/kg bw/6h vs control groups. The format is functional. Put shortly: as §6
Data set [16] has as its system Rattus norvegicus. Nature of the data set: Volume of urine 4 hr after the compound was administered 10 mg/kg po in rat. In kind it is ADME, organism-based. More on the design: dose 10 mg/kg, route oral. Particulars: in vivo. Put shortly: as §1
In data set [17] the test system is Rattus norvegicus. In words: Mean urinary output in rats when compound administered at 80 mg/kg po and vehicle dosed at 268.71 umol/kg. In kind it is ADME, organism-based, Urine. Also noted: dose 80 mg/kg, route oral. Particulars: in vivo. The essentials: as §5
Data set [18] deals with Rattus norvegicus. In words: Urinary sodium 3h after the compound was administered 10 mg/kg po in rat. In kind it is ADME, organism-based, Urine. More on the design: dose 10 mg/kg, route oral. Particulars: in vivo. Put shortly: as §4
For data set [19], the system named is Rattus norvegicus. In words: Mean potassium excretion in rats when compound administered at 5 mg/kg po and vehicle dosed at 16.79 umol/kg. The following applies: in vivo. Also noted: dose 5 mg/kg, route oral. In kind it is ADME, organism-based. The essentials: as §2
Data set [20] deals with Rattus norvegicus. In words: Mean sodium excretion in rats when compound administered at 40 mg/kg po and vehicle dosed at 134.35 umol/kg. The format is ADME, organism-based. More on the design: dose 40 mg/kg, route oral. Particulars: in vivo. The essentials: as §2
Data set [21] concerns Rattus norvegicus. Nature of the data set: Urinary sodium 4 hr after the compound was administered 10 mg/kg po in rat. The format is ADME, organism-based, Urine. More on the design: dose 10 mg/kg, route oral. The following applies: in vivo. The essentials: as §4

Molecules are shown by their SMILES.

As a reminder, the ED50 is the dose at which the effect has come halfway, by size or by number of responders. `NS(=O)(=O)c1cc2c(cc1Cl)NCNS2(=O)=O` [HYDROCHLOROTHIAZIDE]: the Urine volume came to 4.97 mL in [1], 3.37 mL in [5] and 2.92 mL in data set [16]. Moreover, the values for the Na in data set [2], in [4] and in data set [20] were 3.03 m equiv 6hr-1 kg-1 (body weight)-1, 3.05 m equiv 6hr-1 kg-1 (body weight)-1 and 2.78 m equiv 6hr-1 kg-1 (body weight)-1, respectively. Further, the K in [3] is on record as 1.43 m equiv 6hr-1 kg-1 (body weight)-1; in data set [13], 1.57 m equiv 6hr-1 kg-1 (body weight)-1; in data set [14], 1.64 m equiv 6hr-1 kg-1 (body weight)-1; in [19] it was 1.23 m equiv 6hr-1 kg-1 (body weight)-1. Further, the “Urinary Na+” value worked out at 0.19 m equiv in [6], 0.17 m equiv in data set [18] and 0.16 m equiv in data set [21]. For the same molecule, the values for the V in data set [7], in [10] and in [17] were 39.01 ml 6hr-1 (kg of body weight)-1, 32.5 ml 6hr-1 (kg of body weight)-1 and 47.06 ml 6hr-1 (kg of body weight)-1, respectively. Moreover, the values for the Cl- in data set [8], in data set [9] and in data set [12] were 4.42 m equiv 6hr-1 kg-1 (body weight)-1, 0.78 m equiv 6hr-1 kg-1 (body weight)-1 and 4.88 m equiv 6hr-1 kg-1 (body weight)-1, respectively. In data set [11], this molecule had an ED50 of 4.86 mg/kg. The ED2 in data set [15] is 1.57 mg/kg.
